# Assay results as given in ChEMBL document CHEMBL3232843, “Novel pyrrolidine diketopiperazines selectively inhibit melanoma cells via induction of late-onset apoptosis” (J Med Chem, 2014).
# Active and inactive are the calls of the source. No cut-off for these calls is given here.
# How the values were obtained:
# A549 [1] = test: Cytotoxicity against human A549 cells after 72 hrs by CellTiter-Glo luminescence assay; type: functional, cell-based; conditions: A549, 72 h
# Procedure, shortened: (§1)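 1250 cells per well in serum-free medium (F12 for CHO-K1 and A549, DMEM for M14). Compounds given as 10-point 1:3 serial dilutions from a 300 µM stock, plus a gefitinib control. Incubated 72 h at 37 °C, 5% CO2. CellTiter-Glo added for 15 min at room temperature, then luminescence read. Viability normalized to media-only wells (0%) and 1% DMSO wells (100%). Run in triplicate.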
# M14 [2] = test: Cytotoxicity against human M14 cells after 72 hrs by CellTiter-Glo luminescence assay; type: functional, cell-based; conditions: for IC50: M14, 72 h; procedure, shortened: as §1
# A549 [3] = test: Selectivity ratio of IC50 for human M14 cells over IC50 for human A549 cells; type: functional
# Procedure, shortened: (§2)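 Ratio of 72 h CellTiter-Glo IC50 values between the stated cell lines. Each IC50 comes from a 10-point 1:3 dose–response series and is the mean of three experiments ± standard deviation.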
# CHO-K1 = test: Selectivity ratio of IC50 for human M14 cells over IC50 for CHOK1 cells; type: functional; procedure, shortened: as §2
# [4] = Cytotoxicity against CHOK1 cells after 72 hrs by CellTiter-Glo luminescence assay; type: cell-based; conditions: Cricetulus griseus, CHO-K1, 72 h; procedure, shortened: as §1
# M14 [5] = test: Cytotoxicity against human M14 cells assessed as cell viability at 100 uM after 4 hrs by CellTiter-Glo luminescence assay; type: functional, cell-based
# Procedure, shortened: (§3)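 M14 cells, 1250 per well, in serum-free DMEM. Compounds given in 10-point 1:3 dilution series starting at 100 µM; controls were gefitinib, doxorubicin and ionomycin. Incubated at 37 °C, 5% CO2. CellTiter-Glo luminescence read at 4, 24, 48 and 72 h. Viability normalized to media-only wells and 1% DMSO-treated wells.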
# B16-F10 = test: (§4) Cytotoxicity against mouse B16F10 cells expressing p53 mutant after 48 hrs by hexosaminidase assay; type: functional, cell-based
# Procedure, shortened: (§5)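 SK-MEL-28 or B16/F10 cells plated in 96-well plates, grown overnight, then treated with 0–50 µM compound for 48 h. Cells washed with PBS, given hexosaminidase substrate for 30 min at 37 °C, then developer. Absorbance read at 405 nm. Percent viability = treated/control absorbance × 100.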
# [6] = as §4; type: functional, cell-based; conditions: B16-F10, 48 h; procedure, shortened: as §5
# M14 [7] = test: Cytotoxicity against human M14 cells assessed as cell viability after 48 hrs using GF-AFC as substrate by ApoTox-Glo triplex assay; type: functional, cell-based
# Procedure, shortened: (§6)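 M14 cells, 1250 per well, in serum-free DMEM, settled 4 h, then given 1:3 serial dilutions. Ionomycin, terfenadine and panobinostat were the controls. Incubated 4, 24, 48 or 72 h at 37 °C. A reagent containing 400 µM GF-AFC (live-cell protease, ex 400/em 505 nm) and 400 µM bis-AAF-R110 (dead-cell protease, ex 485/em 520 nm) was applied for 30 min at 37 °C. Caspase-Glo 3/7 (DEVD) luminescence was then read after 30 min at room temperature.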
# [8] = target: Histone deacetylase 2 (Homo sapiens) (UniProt Q92769); test: Inhibition of HDAC2 (unknown origin) up to 100 uM
# Sequence of Histone deacetylase 2 (Homo sapiens) (Q92769 whole entry): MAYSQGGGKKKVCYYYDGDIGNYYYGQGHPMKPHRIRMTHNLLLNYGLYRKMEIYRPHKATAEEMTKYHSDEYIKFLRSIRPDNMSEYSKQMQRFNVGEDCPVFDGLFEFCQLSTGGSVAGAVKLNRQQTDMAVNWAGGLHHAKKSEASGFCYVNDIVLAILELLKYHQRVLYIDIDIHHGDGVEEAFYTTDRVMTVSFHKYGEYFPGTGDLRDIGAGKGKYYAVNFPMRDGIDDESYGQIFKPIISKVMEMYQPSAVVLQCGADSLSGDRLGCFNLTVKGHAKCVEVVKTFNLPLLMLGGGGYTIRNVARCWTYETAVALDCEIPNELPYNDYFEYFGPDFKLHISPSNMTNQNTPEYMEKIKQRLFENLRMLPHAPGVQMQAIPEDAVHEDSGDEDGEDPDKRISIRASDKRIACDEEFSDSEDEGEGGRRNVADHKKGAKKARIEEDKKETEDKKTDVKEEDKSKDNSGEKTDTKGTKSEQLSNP
# SK-MEL-28 [9] = test: Cytotoxicity against human SK-MEL-28 cells expressing B-raf V600E mutant after 48 hrs by hexosaminidase assay; type: functional, cell-based; procedure, shortened: as §5
# M14 [10] = test: Cytotoxicity against human M14 cells assessed as cell viability after 48 hrs using bis-AAF-R110 as substrate by ApoTox-Glo triplex assay; type: functional, cell-based; procedure, shortened: as §6
# M14 [11] = test: Induction of apoptosis human M14 cells assessed as caspase activity at 100 uM after 4 hrs using DEVD peptide as substrate by ApoTox-Glo triplex assay; type: functional, cell-based; procedure, shortened: as §6
# M14 [12] = test: Induction of apoptosis human M14 cells assessed as caspase activity at 100 uM after 72 hrs using DEVD peptide as substrate by ApoTox-Glo triplex assay; type: functional, cell-based; procedure, shortened: as §6
# M14 [13] = test: Cytotoxicity against human M14 cells assessed as cell viability at 100 uM after 4 hrs using bis-AAF-R110 as substrate by ApoTox-Glo triplex assay; type: functional, cell-based; procedure, shortened: as §6
# SK-MEL-28 [14] = test: Cytotoxicity against human SK-MEL-28 cells expressing B-raf V600E mutant at 10 uM after 48 hrs by hexosaminidase assay; type: functional; conditions: SK-MEL-28, 48 h; procedure, shortened: as §5
# M14 [15] = test: Cytotoxicity against human M14 cells assessed as cell viability at 100 uM after 48 hrs by CellTiter-Glo luminescence assay; type: functional, cell-based; procedure, shortened: as §3
# M14 [16] = test: Induction of apoptosis human M14 cells assessed as caspase activity at 100 uM after 48 hrs using DEVD peptide as substrate by ApoTox-Glo triplex assay relative to control; type: functional
# Procedure, shortened: (§7)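 M14 #5 cells, 1250 per well in serum-free DMEM, pre-incubated 4 h at 37 °C, 5% CO2. Compounds added as 1:3 serial dilutions; incubated 4, 24, 48 and 72 h. Per time point, a reagent containing 400 µM GF-AFC (live-cell protease) and 400 µM bis-AAF-R110 (dead-cell protease) was added for 30 min at 37 °C, then fluorescence was read. Caspase-Glo 3/7 was added next, 30 min at room temperature, then luminescence.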
# M14 [17] = test: Cytotoxicity against human M14 cells assessed as cell viability at 100 uM after 24 hrs by CellTiter-Glo luminescence assay; type: functional, cell-based; procedure, shortened: as §3
# [18] = Cytotoxicity against mouse B16F10 cells expressing p53 mutant at 10 uM after 48 hrs by hexosaminidase assay; type: functional; conditions: B16-F10, 48 h; procedure, shortened: as §5
# [19] = target: Histone deacetylase 1 (Homo sapiens) (UniProt Q13547); test: Inhibition of HDAC1 (unknown origin) up to 100 uM
# Sequence of Histone deacetylase 1 (Homo sapiens) (Q13547 whole entry): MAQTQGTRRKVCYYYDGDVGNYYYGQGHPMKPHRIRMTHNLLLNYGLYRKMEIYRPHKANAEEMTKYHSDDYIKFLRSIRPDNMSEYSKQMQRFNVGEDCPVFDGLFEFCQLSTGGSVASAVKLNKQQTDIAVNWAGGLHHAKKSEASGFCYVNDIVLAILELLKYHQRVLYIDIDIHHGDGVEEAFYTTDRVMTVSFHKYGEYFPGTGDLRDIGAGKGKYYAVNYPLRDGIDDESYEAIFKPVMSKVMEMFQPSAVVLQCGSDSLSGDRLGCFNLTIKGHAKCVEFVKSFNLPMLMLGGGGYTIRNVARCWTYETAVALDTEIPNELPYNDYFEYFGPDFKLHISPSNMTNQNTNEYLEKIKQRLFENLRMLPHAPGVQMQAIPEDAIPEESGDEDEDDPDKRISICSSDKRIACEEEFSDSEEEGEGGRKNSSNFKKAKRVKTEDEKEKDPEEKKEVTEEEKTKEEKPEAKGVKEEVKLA
# M14 [20] = test: Cytotoxicity against human M14 cells assessed as cell viability at 100 uM after 4 hrs using GF-AFC as substrate by ApoTox-Glo triplex assay; type: functional, cell-based; procedure, shortened: as §6
# M14 [21] = test: Induction of apoptosis human M14 cells assessed as caspase activity at 100 uM after 24 hrs using DEVD peptide as substrate by ApoTox-Glo triplex assay relative to control; type: functional; procedure, shortened: as §7
# [22] = target: T1, Protein deacetylase HDAC6 (Homo sapiens) (UniProt Q9UBN7); test: Inhibition of HDAC6 (unknown origin) up to 100 uM
# T1 sequence (whole entry): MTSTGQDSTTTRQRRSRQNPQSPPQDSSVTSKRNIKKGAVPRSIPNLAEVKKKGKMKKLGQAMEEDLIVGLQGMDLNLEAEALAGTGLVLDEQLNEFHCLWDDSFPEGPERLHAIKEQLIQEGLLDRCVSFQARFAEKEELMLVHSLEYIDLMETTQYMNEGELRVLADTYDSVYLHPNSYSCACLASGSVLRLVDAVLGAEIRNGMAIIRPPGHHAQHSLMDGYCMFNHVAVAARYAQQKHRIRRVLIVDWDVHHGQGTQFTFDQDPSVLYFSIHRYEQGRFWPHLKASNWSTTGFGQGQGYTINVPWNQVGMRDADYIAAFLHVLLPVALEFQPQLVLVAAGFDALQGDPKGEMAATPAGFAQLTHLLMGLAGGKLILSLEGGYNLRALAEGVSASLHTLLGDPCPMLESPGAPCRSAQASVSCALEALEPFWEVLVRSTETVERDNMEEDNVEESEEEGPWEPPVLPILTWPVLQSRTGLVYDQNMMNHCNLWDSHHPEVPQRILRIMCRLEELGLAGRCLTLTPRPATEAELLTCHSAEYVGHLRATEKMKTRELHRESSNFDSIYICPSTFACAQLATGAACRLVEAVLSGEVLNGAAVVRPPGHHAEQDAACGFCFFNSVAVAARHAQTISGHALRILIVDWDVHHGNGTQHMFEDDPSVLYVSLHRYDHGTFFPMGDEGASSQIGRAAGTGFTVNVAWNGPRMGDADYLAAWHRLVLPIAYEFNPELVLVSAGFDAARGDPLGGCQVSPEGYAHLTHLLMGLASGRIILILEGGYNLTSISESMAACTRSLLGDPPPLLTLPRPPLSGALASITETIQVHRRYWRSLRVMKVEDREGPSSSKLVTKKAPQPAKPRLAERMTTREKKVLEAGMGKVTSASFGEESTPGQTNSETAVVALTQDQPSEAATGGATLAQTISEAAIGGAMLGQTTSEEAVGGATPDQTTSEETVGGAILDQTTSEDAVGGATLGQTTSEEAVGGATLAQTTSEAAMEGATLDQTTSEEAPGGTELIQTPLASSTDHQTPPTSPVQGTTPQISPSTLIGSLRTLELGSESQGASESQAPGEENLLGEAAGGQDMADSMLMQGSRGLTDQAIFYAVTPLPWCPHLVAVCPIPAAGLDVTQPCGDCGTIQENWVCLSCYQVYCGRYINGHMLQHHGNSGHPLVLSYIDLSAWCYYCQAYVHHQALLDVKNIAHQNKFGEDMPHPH
smiles,measurement,setting,value
CCC[C@H]1CNC(=O)C(=O)N1C[C@@H]1CCCN1C[C@@H](CC1CCCCC1)N1C[C@H](Cc2ccc(O)cc2)N(CCc2ccccc2)C(=O)C1=O,IC50,A549 [1],52 µM
same,IC50,M14 [2],8.8 µM
same,Ratio IC50,A549 [3],5
same,Ratio IC50,CHO-K1,>10
same,IC50,[4],> 100 µM
O=C1NC[C@H](Cc2ccccc2)N(C[C@@H]2CCCN2C[C@@H](CC2CCCCC2)N2C[C@H](Cc3ccc(O)cc3)N(CCc3ccccc3)C(=O)C2=O)C1=O,Activity,M14 [5],inactive
same,inhibition,B16-F10,Dose-dependent effect
same,IC50,[6],2.7 µM
same,IC50,A549 [1],> 100 µM
same,Activity,M14 [7],Dose-dependent effect
same,inhibition,M14 [2],Dose-dependent effect
same,IC50,M14 [2],3.6 µM
same,inhibition,[8],inactive
same,inhibition,SK-MEL-28 [9],Dose-dependent effect
same,IC50,"SK-MEL-28 [9]; SK-MEL-28, 48 h",0.56 µM
same,Activity,M14 [10],Dose-dependent effect
same,Activity,M14 [11],inactive
same,Activity,M14 [12],inactive
same,Activity,M14 [13],inactive
same,inhibition at 10 µM,SK-MEL-28 [14],100%
same,Activity,M14 [15],Active
same,Activity,M14 [16],400%
same,Activity,M14 [17],Active
same,inhibition at 10 µM,[18],100%
same,inhibition,[19],inactive
same,Activity,M14 [20],inactive
same,Activity,M14 [21],550%
same,IC50,[4],> 100 µM
same,inhibition,[22],inactive
